Compound activity (PubChem BioAssay)
Compounds with a hit are over-represented: about 1.5% of the library has one in this group of screens.
HePTP inh = inhibitors of human HePTP phosphatase | inhibition, % at 20 µM | actives 0.64% (n = 110,000) | recombinant HePTP phosphatase activity, OD absorbance | P35236 | AID 521; in the data active = inhibition above about 50%;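 also: plate controls were vehicle for no effect and reference inhibitor for full effect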
Target sequence (P35236 whole entry, looked up): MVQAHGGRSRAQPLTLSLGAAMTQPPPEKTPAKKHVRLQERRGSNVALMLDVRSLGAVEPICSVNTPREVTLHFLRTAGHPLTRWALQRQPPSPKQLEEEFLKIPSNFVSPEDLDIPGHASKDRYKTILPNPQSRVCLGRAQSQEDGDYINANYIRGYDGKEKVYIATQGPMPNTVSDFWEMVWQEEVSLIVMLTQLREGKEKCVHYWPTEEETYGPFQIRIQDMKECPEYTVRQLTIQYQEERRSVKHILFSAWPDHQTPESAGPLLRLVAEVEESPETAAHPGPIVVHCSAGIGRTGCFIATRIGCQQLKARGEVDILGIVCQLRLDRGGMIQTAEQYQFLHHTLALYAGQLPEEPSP
AP ELISA ortho = orthogonal test for alternative complement pathway inhibitors; actives 0.08% (n = 62,000); Human serum alternative complement pathway, LPS-coated ELISA, C3 deposition; tested in compound mixtures; inhibition, % at 5 µM; AID 1235;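 active = inhibition above 30% in each of the two pooled mixtures holding the compound, so the lower value exceeds 30%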;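 also: 0% = serum in Mg-EGTA without compound and 100% = EDTA serum blank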
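Assay system: Human serum alternative complement pathway, C3 deposition on LPS-coated wells | Incubation: 1 h serum-compound exposure at 37 °C | Doses: 5 µM per compound in ten-compound mixtures | Read-out: Percent inhibition | Technique: ELISA with HRP anti-human C3 antibody, TMB substrate, absorbance 450 nm | Replication: Two pool placements per compound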
PLK1 kinase inh = inhibitors of human PLK1 kinase; P53350; recombinant PLK1 kinase, TR-FRET peptide phosphorylation; inhibition, % at 10 µM; actives 0.53% (n = 97,000); AID 619;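 active = inhibition of 50% or more in the single-concentration screen; inactive = inhibition below 50%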;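 also: 0% = DMSO max control and 100% = H-89 dihydrochloride min control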
PTK2B oligo ant = blocks oligomerization of human Pyk2 in cells. Q14289. Q293 cells, Pyk2 FERM NanoBiT luminescence; stronger effect = lower value. z-score (the deposit names both 25 µM and 10 µM). actives 0.83% (n = 99,000). AID 1347419;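 active = Z-score of -3 or lower, scaled per plate to the spread of control and sample wells; inactive = z-score above -3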;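 also: negative z-score means lost luminescence so less FERM oligomerization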
PLK1 PBD inh = inhibitors of human Plk1 polo box domain binding | actives 0.13% (n = 97,000) | inhibition, %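 (tested at about 20 µM)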 | P53350 | Plk1 PBD phosphopeptide binding, fluorescence polarization; in the data active = inhibition above about 34%, passing the limit was not always enough
HEK293 NFkB inh = lowers PMA/ionomycin-induced NF-kB signal in HEK293 cells. inhibition, % at 3 µM. actives 0.21% (n = 62,000). HEK-293 NF-kB luciferase reporter, luminescence. AID 465;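 active = inhibition above the mean of all tested compounds plus 3 SD, cut at about 40% in these data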;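 also: 0% = stimulated DMSO wells and 100% = 10 µM reference inhibitor 5653914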
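System: NF-kB luciferase reporter HEK-293 cells | Replication: Single test | Control set: DMSO vs reference inhibitor | Evaluation: % inhibition | Schedule: 1 h pretreatment, 16 h stimulation, 37 °C | Probe or stimulus: PMA with ionomycin | Compound dosing: One dose, 3 µM | Detection: Luciferase luminescence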
* = called active by the depositor; . = not tested or not shown.

SMILES | HePTP inh | AP ELISA ortho | PLK1 kinase inh | PTK2B oligo ant | PLK1 PBD inh | HEK293 NFkB inh
O=C(O)c1ccc(/C=N/c2ncn[nH]2)cc1 | 100* | . | . | . | . | .
CCN1C(=O)/C(=C2/Oc3ccc4ccccc4c3N2C)OC1=S | -4 | . | . | . | . | .
O=c1sc2ccccc2n1COc1ccc(Cl)cc1 | . | . | 0 | -1.5 | 3 | .
CCN1C(=O)/C(=C\c2cccc(OCc3ccc(Cl)cc3Cl)c2)SC1=S | 2 | . | . | . | . | .
COc1ccccc1NS(=O)(=O)c1cccc(C(=O)OCC(=O)Nc2cc(C)on2)c1 | . | . | -5 | -0.65 | 3 | .
O=c1/c(=C\c2ccccc2C(F)(F)F)sc2nc3ccccc3n12 | 0 | . | . | . | . | .
CCc1cc(=O)oc2cc(OCC(=O)O)ccc12 | -9 | . | . | . | . | .
COc1ccc(C=O)c2c(OC)cccc12 | -1 | . | . | . | . | .
Cc1cccc(N2CCN(C(=O)c3ccc(CS(=O)(=O)c4ccccc4C)o3)CC2C)c1 (centres undefined) | -7 | -4 | -11 | -1.4 | 6 | 42*
Cc1ccccc1-c1nc(S(=O)(=O)c2ccc(Br)cc2)c(NCc2cccnc2)o1 | . | . | 7 | -3.4* | -8 | .
Cc1ccc(N(CC(=O)Nc2ccccc2-c2ccccc2)S(=O)(=O)c2ccccc2)cc1 | . | . | -6 | -3.9* | -26 | .
COc1ccc(NC(=O)c2oc3ccccc3c2NC(=O)c2ccco2)cc1 | 3 | 15 | -6 | -3* | -18 | 17
CCN1C(=O)c2cccc3c(S(=O)(=O)Nc4ccccn4)ccc1c23 | 2 | -6 | -3 | 0.64 | 13 | 40*
CCc1ccccc1NC(=O)CSc1nc2ccccc2n1CC(=O)N1CCCC1 | . | . | -11 | 0.21 | 3 | .
COc1ccccc1CNC(=O)C(=O)Nc1ccc(C)c(C)c1 | 0 | . | . | . | . | .
CC(C)c1nc2n[nH]c(N)c2c2c1CCCC2 | 7 | . | 66* | -1.3 | -11 | .
O=[N+]([O-])c1ccc(CN2CCN(Cc3cccnc3)CC2)cc1 | -10 | . | . | . | . | .
COc1ccc(NS(=O)(=O)c2ccc(F)cc2)c([N+](=O)[O-])c1 | 10 | . | . | . | . | .
CCOC(=O)c1sc(NC(=O)c2cc(-c3ccccc3C)nc3ccccc23)c(C#N)c1C | . | . | -5 | -3.7* | 4 | .
O=C1CCCC(=O)C1c1cc(NS(=O)(=O)c2ccccc2)ccc1NS(=O)(=O)c1ccccc1 | 6 | . | . | . | . | .
COc1ccccc1NS(=O)(=O)c1cc([N+](=O)[O-])ccc1N/N=C/c1c(C)[nH]c2ccccc12 | . | . | -9 | -3.1* | 7 | .
CC1CCN(C(=O)/C(=C/c2ccccc2Cl)c2ccccc2)CC1 | . | . | -7 | -3.9* | 17 | .
COc1ccc(C)cc1NC(=O)CCC1CCCC1 | 104* | . | . | . | . | .
C1=CC2CC1CC2CN1CCN(Cc2cccnc2)CC1 (centres undefined) | 14 | . | . | . | . | .
CCCCN(C)C(=O)c1cn(CC)c2ccc(S(=O)(=O)N(C)C)cc2c1=O | 0 | 10 | 59* | . | 0 | -3
SMILES | HePTP inh | AP ELISA ortho | PLK1 kinase inh | PTK2B oligo ant | PLK1 PBD inh | HEK293 NFkB inh
COc1ccccc1C(c1nnnn1Cc1ccco1)N1CCN(c2cccc(C)c2C)CC1 (centres undefined) | . | . | -9 | -0.25 | -20 | .
Cc1ccc(-c2nnc(CSc3nnc(COc4cccc5ccccc45)n3-c3ccccc3)o2)cc1 | . | . | -13 | -0.37 | 47* | .
CCOC(=O)C1(Nc2ccc(C)cc2)Sc2cc(C)ccc2NC1=O (centres undefined) | -1 | . | . | . | . | .
CN(C)c1ccc(/C=C2/SC(N=Nc3c(O)[nH]c4ccccc34)=NC2=O)cc1 | 59* | . | . | . | . | .
Cc1cc(C)cc(N=c2c([N+](=O)[O-])nn(-c3cccc(Cl)c3)n2O)c1 | . | . | 2 | -0.62 | 34 | .
Cc1ccoc1C(=O)NCc1ccccc1 | 6 | . | . | . | . | .
CCn1c(C)nc2cc(-c3nc4n(n3)Cc3ccccc3-4)ccc21 | 2 | 24 | . | 0.04 | . | 93*
COc1cc(-c2c(C#N)c(N)nc3c2c(C)nn3-c2ccc(C)c(C)c2)cc(OC)c1OC | 3 | -12 | . | -3.4* | . | 16
COc1c(Cl)cc(C(=O)Nc2ccccc2C(=O)O)cc1Cl | . | . | -1 | -3.1* | -13 | .
O=C1CSC(c2cn(-c3ccccc3)nc2-c2ccccc2)N1Cc1ccc(Cl)cc1 (centres undefined) | 74* | . | . | . | . | .
Cc1csc(NC(=O)c2c(-c3c(Cl)cccc3Cl)noc2C)n1 | . | . | 2 | -1.6 | 20 | .
O=C(O)c1cccc(N2C(=O)c3ccc(OCCOc4ccc5c(c4)C(=O)N(c4cccc(C(=O)O)c4)C5=O)cc3C2=O)c1 | 104* | . | . | . | . | .
